The record followed here is ChEMBL document CHEMBL4513216, “Probing the Open Global Health Chemical Diversity Library for Multistage-Active Starting Points for Next-Generation Antimalarials” (ACS Infect Dis, 2020).

This data set in a line: Toxicity liver stage against HepG2, at 10uM. In kind it is cell-based. The arrangement: test concentration 10 uM, cell line HepG2-A16-CD81EGFP. The following applies: human, HepG2-A16-CD81EGFP cells; read-out: INHIBITION
The method, boiled down:
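Uninfected HepG2-A16-CD81EGFP cells, 3 × 10^3 per well, 1536-well, plated on prespotted compound at 10 μM final, parasite-free screening media added to match infected plates; puromycin 10 μM positive, DMSO 0.5% negative; run in parallel with 48 h PbLuc assay at 37 °C, 5% CO2; viability by CellTiter-Glo luminescence, normalized to controls.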
As for `CC(C)c1noc([C@@H]2Cc3[nH]cnc3CN2C(=O)Nc2ccccc2)n1`, the cytotoxicity at 10 µM amounted to 0.0515%.

Consider `O=C1N[C@@H]2CCN(C(=O)N3CCOCC3)[C@@H]2C(=O)N1Cc1ccccc1`, for which the cytotoxicity at 10 µM is -3.36%.

As to `CC(C)(C)n1ncc2c1NC(=O)CSC2c1ccc2c(c1)OCCO2` (stereo not given), the cytotoxicity at 10 µM was -1.74%.

For the compound `Cc1nn2cnnc2c(C)c1CCC(=O)Nc1nnc(C2CC2)s1`, the cytotoxicity at 10 µM was -2.89%.

As for `CCc1cnc2c(c1Nc1cccc(OC)c1)c(=O)n(C)c(=O)n2C`, the cytotoxicity at 10 µM came out at 12.6%.

`O=C(C1CC1)N1CCN(c2ccc(-n3cncn3)nn2)CC1`: the cytotoxicity at 10 µM was -4.83%.

As to `O=C(CC1CC1)N1CCC2(CC1)C(=O)NCCN2Cc1ccccc1`, the cytotoxicity at 10 µM is -3.33%.

As to `O=C(NCc1ccccc1)N1C[C@H]2CCN[C@H]2C1`, the cytotoxicity at 10 µM was -5.54%.

Regarding `O=C1COC2(CCN(C(=O)c3cnccn3)CC2)CN1CC1CC1`, the cytotoxicity at 10 µM is -16%.

For `Cc1nc(N2CCCC2)nc2c1CN(C(=O)c1ccco1)CC2`, the cytotoxicity at 10 µM was 5.29%.

Consider `CN(C)C(=O)c1nc2c(n1C)CCN(Cc1ccccc1)C2`, for which the cytotoxicity at 10 µM is 7.83%.

On to `O=C([C@H]1CCCO1)N1Cc2nccn2CC(COc2cccnc2)C1` (stereo not given in full), for which the cytotoxicity at 10 µM was 7.45%.

Turning to `Cc1nc([C@H]2C[C@H]3CN(C(=O)c4cc(C)c(C)s4)CC[C@@H]3O2)no1`, the cytotoxicity at 10 µM turned out to be 0.732%.

As for `O=C1COC2(CCN(Cc3ccncc3)CC2)CN1CC1CC1`, the cytotoxicity at 10 µM is -3.84%.

Take `CCOc1ccc(NC(=O)c2cc3c([nH]c2=O)CCC3)cc1`: the cytotoxicity at 10 µM is 6.5%.

With `Cc1cc2nc(SCC(=O)N3CCOCC3)n(CC(C)C)c(=O)c2[nH]1`, the cytotoxicity at 10 µM stood at 1.36%.

In the case of `COCC1CC2(CCN(C(=O)c3cccn3C)CC2)CN1C(C)C` (stereo not given), the cytotoxicity at 10 µM is -14.2%.

Take `Cc1cccc(COC[C@]23COC[C@H]2CN(C(=O)c2ccsc2)C3)n1`: the cytotoxicity at 10 µM was -7.85%.

Regarding `CN1CCN(C(=O)[C@@H]2CCO[C@@H]3CCN(c4ncccn4)C[C@@H]32)CC1`, the cytotoxicity at 10 µM is -4.96%.

Regarding `Cc1cc(C(=O)NCC2COCc3c(C)nnn3C2)no1` (stereo not given), the cytotoxicity at 10 µM is -7.32%.

Take `O=C(N[C@@H]1CN(Cc2cccs2)[C@@H]2CCCO[C@@H]21)C1CC1`: the cytotoxicity at 10 µM stood at 3.63%.

On to `O=C1CCC(c2nc(C3CCN(C(=O)Cc4cccs4)CC3)no2)N1` (stereo not given), for which the cytotoxicity at 10 µM was -2.83%.

In the case of `COC1CCCOC12CCN(C(=O)c1ccc3[nH]nnc3c1)CC2` (stereo not given), the cytotoxicity at 10 µM was -3.97%.

Consider `COc1ccc2c(c1)NC(C1CCN(C(=O)C3CC3)CC1)NS2(=O)=O` (stereo not given), for which the cytotoxicity at 10 µM turned out to be 0.0454%.

Take `CCCC(=O)N1CCC(Cc2ccccc2-c2ccccc2)(C(N)=O)C1` (stereo not given): the cytotoxicity at 10 µM is -23.6%.

On to `Cc1cc(NC(=O)c2ccc(C)c(F)c2)[nH]n1`, for which the cytotoxicity at 10 µM is -42.1%.

Regarding `CC1CS(=O)(=O)CCN1Cc1ccccc1N(C)C` (stereo not given), the cytotoxicity at 10 µM turned out to be 5.29%.

With `CCc1nsc(N2CCn3c(nnc3-c3ccccc3)C2)n1`, the cytotoxicity at 10 µM came to 3.67%.

Consider `O=C(c1cccnc1N1CCCC1)N1CCOC(c2ccccc2)C1` (stereo not given), for which the cytotoxicity at 10 µM came to 3.13%.

Consider `COc1ccccc1CC(NC(=O)N1CCC[C@@H]1CO)C(C)C` (stereo not given in full), for which the cytotoxicity at 10 µM amounted to 3.34%.

Regarding `CC(NC(N)=O)C(=O)NCc1ccc(Br)c(F)c1` (stereo not given), the cytotoxicity at 10 µM turned out to be 7.97%.

With `c1csc(-c2noc(C3CCCOC3)n2)c1` (stereo not given), the cytotoxicity at 10 µM was found to be 7.39%.

For `O=C(Nc1cnn(Cc2ccc(Cl)cc2)c1)N1CCCC1CO` (stereo not given), the cytotoxicity at 10 µM was -1.13%.

`Cc1ccccc1C(NC(=O)NCC1(CO)CC1)C1CC1` (stereo not given): the cytotoxicity at 10 µM was -7.16%.

On to `COCC(=O)N1CCN(c2ccc(C(=O)OC)cc2)CC1C` (stereo not given), for which the cytotoxicity at 10 µM was -14.2%.

With `COc1cc(Cl)c(C)cc1NC(=O)CCNc1ccc(C#N)cn1`, the cytotoxicity at 10 µM was found to be 0.423%.

Turning to `CCCNC(=O)CC1OCCc2ccsc21` (stereo not given), the cytotoxicity at 10 µM is -1.5%.

With `COc1cccc(CCC(=O)N2CCN(Cc3noc(C)n3)CC2)c1`, the cytotoxicity at 10 µM was 3.09%.

For the compound `CCC(C)Sc1nncn1-c1ccc(OC)nc1` (stereo not given), the cytotoxicity at 10 µM is -1.35%.

For `Cc1cc2n(n1)CC(CNC1CCN(C3CC3)CC1)CN2` (stereo not given), the cytotoxicity at 10 µM came out at 4.16%.

Take `CCc1noc(CN2CCC(NC(=O)c3ccc(C)s3)CC2)n1`: the cytotoxicity at 10 µM was -5.04%.

Take `COC(=O)c1cc(OC)c(OC)cc1NCc1c(C)noc1C`: the cytotoxicity at 10 µM amounted to 4%.

As to `CS(=O)(=O)NCC1CCCN(C(=O)Nc2cccc3ccccc23)C1` (stereo not given), the cytotoxicity at 10 µM was -139%.

With `CN1CCCN(c2nc(C3CC3)ns2)CC1`, the cytotoxicity at 10 µM was -3.23%.

Take `COc1ccsc1C(=O)Nc1cc(CN2CCOCC2)ccc1C`: the cytotoxicity at 10 µM was -0.0813%.

With `O=C1CCc2cc(OCCN3CCc4cncnc4C3)ccc2N1`, the cytotoxicity at 10 µM is -7.2%.

As for `CCC1CN(c2cnn(C)c(=O)c2Br)CCO1` (stereo not given), the cytotoxicity at 10 µM was -5.09%.

For `O=C(Cc1csc(N2CCNC2=O)n1)NCC1(c2ccccc2)CC1`, the cytotoxicity at 10 µM is -123%.

Consider `CCOc1ccc(NC2CCN(C)C2=O)cn1` (stereo not given), for which the cytotoxicity at 10 µM was -3.7%.

As to `CC(C)(CNc1cn[nH]c(=O)c1Cl)c1ccc2c(c1)OCO2`, the cytotoxicity at 10 µM was determined as 6.67%.

For the compound `Cc1ccc(-c2n[nH]cc2CNCC2CCS(=O)(=O)C2)o1` (stereo not given), the cytotoxicity at 10 µM was 12.4%.

As for `O=C(CNC(=O)C1CC1)NCC(F)(F)F`, the cytotoxicity at 10 µM was -5.82%.

As to `CN(C)C(=O)Cn1ccc2cc(NC(=O)N3CCOCC3)ccc21`, the cytotoxicity at 10 µM came to 6.35%.

Regarding `COc1ccc(-c2nnc(SCC(=O)NCC(C)C)[nH]2)c(OC)c1`, the cytotoxicity at 10 µM is -6.73%.

As for `CCc1nnc2n1CCN(C(=O)c1ccc3nc(C)c(C)nc3c1)C2`, the cytotoxicity at 10 µM is -10.9%.

For `Cc1nn(CC(=O)N2CCCCC2Cn2cccn2)c(C)c1Cl` (stereo not given), the cytotoxicity at 10 µM was 2.35%.

For `Cc1ccoc1C(=O)N1C[C@H](OCC2CC2)[C@H]2OCCC[C@H]21`, the cytotoxicity at 10 µM is 2.89%.

In the case of `CC(C)Cc1nc(CN(C)c2cc(C(C)C)nc3ccnn23)no1`, the cytotoxicity at 10 µM was determined as 3.61%.

Consider `Cc1ccccc1CN1C[C@@H](CN(C)CCO)[C@@H](CO)C1`, for which the cytotoxicity at 10 µM is -1.03%.

For `Cc1cccn2c(CC(=O)N3CCC(Oc4ncccn4)CC3)cnc12`, the cytotoxicity at 10 µM came out at 6.78%.

With `COCCN1CCCC2(CCN(c3nc(C)nc4c3CCC4)C2)C1=O` (stereo not given), the cytotoxicity at 10 µM is -11.4%.

In the case of `Cc1ccc2[nH]c(CN(C)Cc3n[nH]c4c3CCC4)nc2c1`, the cytotoxicity at 10 µM came out at 4.85%.

`CC(=O)NCC(=O)N1CCCC(C(=O)c2ccc(C(C)(C)C)cc2)C1` (stereo not given): the cytotoxicity at 10 µM was found to be 5.78%.

With `Nc1cc(C(=O)N2CCC3(CC2)Nc2ccccc2NC3=O)ccn1`, the cytotoxicity at 10 µM is 6.13%.

Consider `O=S(=O)(c1ccc(-c2cnco2)cc1)N1CCCC(O)(CO)CC1` (stereo not given), for which the cytotoxicity at 10 µM is 1.72%.

On to `Cc1nc(NCC(O)CN2CCCCCC2)c2c(C)nn(C)c2n1` (stereo not given), for which the cytotoxicity at 10 µM was -2.86%.

Regarding `CC(C)(O)CCc1cccc(C(=O)N[C@@H](CO)C(N)=O)c1`, the cytotoxicity at 10 µM was determined as 4.76%.

Turning to `CCOc1ccccc1-n1c(C2CC(=O)N(C)C2)n[nH]c1=O` (stereo not given), the cytotoxicity at 10 µM worked out at 2.48%.

With `CCCC1(CO)CCCN(c2ncccc2F)C1` (stereo not given), the cytotoxicity at 10 µM was -6.83%.

For the compound `O=C(Cc1cccc(F)c1)NCCCNC(=O)c1cccc(O)c1`, the cytotoxicity at 10 µM came to 1.06%.

As for `CC(C)Cc1cc(NC(=O)c2cc(Cl)c[nH]2)n(C)n1`, the cytotoxicity at 10 µM is -7.94%.

With `Cc1ccc(-c2nnc(CN3CCCCC3Cn3cncn3)o2)cc1` (stereo not given), the cytotoxicity at 10 µM worked out at 3.84%.

Take `Cc1ccc(C(C)N(C)Cc2nc3c(cnn3C)c(=O)[nH]2)s1` (stereo not given): the cytotoxicity at 10 µM is -4.31%.

Regarding `CC(C)c1noc(CCCC(=O)NC(C)c2ccccn2)n1` (stereo not given), the cytotoxicity at 10 µM was -4.36%.

`Cn1ncc2c(=O)[nH]c(CN3CCCC3c3cccc(F)c3)nc21` (stereo not given): the cytotoxicity at 10 µM is -9.14%.

For the compound `Cc1ccc(NC2CCN(C(=O)COc3ccccc3)CC2)nn1`, the cytotoxicity at 10 µM was -3.25%.

As for `O=C(c1cnc(-c2ccccn2)s1)N1CCCC(n2cccn2)C1` (stereo not given), the cytotoxicity at 10 µM is -11.9%.

Regarding `CCN(Cc1nc2c(cnn2C)c(=O)[nH]1)Cc1ccccc1Cl`, the cytotoxicity at 10 µM is -22.7%.

As for `CSC(C)C(=O)NCc1ccc(-n2cncn2)nc1` (stereo not given), the cytotoxicity at 10 µM was determined as 3.28%.

Regarding `COc1ccc(-c2cc(C3CCNCC3)nc(C)n2)cc1`, the cytotoxicity at 10 µM turned out to be 10.2%.

`COc1ccc(CNCC(C)Oc2ccccn2)cc1` (stereo not given): the cytotoxicity at 10 µM is -2.7%.

With `CN(C)[C@@H]1CCN(c2ncccn2)[C@H]1Cc1cccnc1`, the cytotoxicity at 10 µM was -3.9%.

In the case of `O=C(CN1CC(c2nc(-c3ccco3)no2)C1)NCc1ccc(F)cc1`, the cytotoxicity at 10 µM is -5.07%.

On to `O=S(=O)(C1CC1)N1CCO[C@H]2[C@@H](Oc3ncccc3F)CC[C@@H]21`, for which the cytotoxicity at 10 µM turned out to be 1.67%.

Turning to `CCn1cc2c(n1)CN(C(=O)c1ccncc1)CC2COCC1CC1` (stereo not given), the cytotoxicity at 10 µM was -2.37%.

Turning to `NC(=O)c1ccc(CNC2CC2)cc1`, the cytotoxicity at 10 µM came to 8.57%.

Take `Cc1ccc(C(=O)N2Cc3c(CN4CCCCC4)nn(C)c3C2)cc1F`: the cytotoxicity at 10 µM is -4.15%.

`Cc1cccc(CN2CCC3(CCCN(C(=O)N4CCCC4)C3)C2=O)n1` (stereo not given): the cytotoxicity at 10 µM is 8.76%.

As to `Cc1nnc([C@@H]2CC[C@@H]3[C@@H](CCN3Cc3ccccn3)O2)o1`, the cytotoxicity at 10 µM is 11.3%.

Take `O=C(C1CCCO1)N1CCc2ncnc(NC3CCC3)c2CC1` (stereo not given): the cytotoxicity at 10 µM is -5.16%.

In the case of `O=C(c1ccsc1)N1CCO[C@@H]2CN(Cc3ccccn3)CC[C@@H]2C1`, the cytotoxicity at 10 µM was -123%.

On to `Cc1cc(C(=O)N2CCC3(CC2)CC(c2cccnc2)C(=O)N3)no1` (stereo not given), for which the cytotoxicity at 10 µM is -133%.

As for `COCC1CN(C(=O)c2ccco2)Cc2cn(C)nc21` (stereo not given), the cytotoxicity at 10 µM was determined as 9.08%.

Take `CCc1ccc(NC(=O)N2C[C@@H]3C[C@H](C(=O)NC(C)C)[C@H](C2)O3)cc1`: the cytotoxicity at 10 µM is -1.67%.

`CCn1ncc(-c2nc3c[nH]n(CC)c-3n2)c1C`: the cytotoxicity at 10 µM came to 2.13%.
